From the EternaBench riboswitch data

System: MS2 coat protein
Assay: apparent Kd, MS2 coat protein; higher = weaker binding; RNA-MaP array; FMN 200 µM where present
In short: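 Designs were transcribed by stalled E. coli RNA polymerase on Illumina sequencing-chip clusters. They were titrated with SNAP-549-labelled MS2 coat protein from 0.7 or 1.5 nM, doubling to 3 µM, without and then with constant ligand. Buffer: 100 mM Tris-HCl pH 7.5, 80 mM KCl, 4 mM MgCl2, BSA, DTT, yeast tRNA, Tween-20. Green signal was normalised to red-channel RNA signal and control-cluster median Fmax. Apparent Kd is the median of filtered per-cluster binding-curve fits.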

[1] = designed as: ON switch for flavin mononucleotide, no ligand
[2] = ligand present: flavin mononucleotide, designed as: ON switch for flavin mononucleotide
[3] = designed as: OFF switch for flavin mononucleotide, no ligand
[4] = ligand present: flavin mononucleotide, designed as: OFF switch for flavin mononucleotide

Row | Sequence | apparent Kd [1] | apparent Kd [2] | apparent Kd [3] | apparent Kd [4]
1 | AAGUUUGUACGAGGAUAUCAGUUGUUUCUAAAUUCAACAUGAGGAUCACCCAUGUAACAAUGGAGUGAGAAGGCGUGUGGGCAA | 740 nM | 554 nM |  | 
2 | CCGGAAUUACAGGAUAUAGGAGUCGAUAGACACCUAGAAGGGUAGACAUGAGGAUCACCCAUGUGUCCUACCGG |  |  | 273 nM | 182 nM
3 | GAUCGACCUGAGAAGGCACAUGAGGAUCACCCAUGUUGAACCAUACAUGCCACAAAGUGGCAGUGUGAGGAUAUCAGGUCGAUC |  |  | 5.81 nM | 8.34 nM
4 | CUUCGUAUAGAGGAUAUAGGUUACUACGGUAUCCUAGAAGGCUGUACAUGAGGAUCACCCAUGUACUUCAGAUC |  |  | 12.9 nM | 16.1 nM
5 | UAUUCUUACGAAGGAUAUGGUUACAUGAGGAUCACCCAUGUAUGUAUAUUGAUCUAGUUUUUUAACCAGAAGGUCGUGAGUAUA |  |  | 40.4 nM | 54.2 nM
6 | UGUAUUAUCGGAGGAUAUCGAUAUCAAACAUGAGGAUCACCCAUGUUGAGGAUCACCCAUGUCCACGAGAAGGCCGGCGUACUC | 25.7 nM | 26.4 nM |  | 
7 | GAUCCUUAAGUCAGGAUAUCAAGCAAACUCUAAAUUGAGAAGGGACAUGAGGAUCACCCAUGUCACCGAAAUAA |  |  | 14.7 nM | 16.2 nM
8 | UCAGGAGUCACAGGAUAUCCGGCAUAGCAUACAGGAGAAGGGUGAUCACGAGCACAUGAGGAUCACCCAUGUGACAUUUGUGGA | 96.3 nM | 83.3 nM |  | 
9 | UCGAAGUCCGCCGGACGGCGAGCGAGAAGGCACAAUGAAACGACUCUACAUGAGGAUCACCCAUGUGAGGAUAUCGCGACCUAG |  |  | 8.27 nM | 57.7 nM
10 | GUAGCAUAUGAUUUACAUGAGGAUCACCCAUGUAUCUUGGGUAAGGAUAUUGAUGUUAUGUUAAUCAAGAAGGUACUAUGCUAC | 50.5 nM | 8.66 nM |  | 
11 | GGAAAUCAUGUAGGAUAUGCAUGGCGAAGCUACGCAGAAGGACAUGAGGAUCACCCAUGUUAUAGCGUUCGAGAAAGGAUGCAA |  |  | 20.1 nM | 87.9 nM
12 | AUAAUGUGAGGAUAUAUGUAUCACGGUGAUACACCGUGAUGAUAGAAGGUACAUGAGGAUCACCCAUGUAGGGC |  |  | 36.6 nM | 72.7 nM
13 | UUGAAUCGAAACAUGAGGAUCACCCAUGUGUCGUAAUUGACAUAGGAUAUGUAUAUACUUUUAUAAUAGAAGGAUGACGAUACU | 9.09 nM | 7.94 nM |  | 
14 | UGAUAACAUGUAGGAUAUCCAGCAUUGACCAUCGGAGAAGGACAUGAGGAUCACCCAUGUACCGAUACAAUGGGAUAACGGAAU |  |  | 15.7 nM | 17.7 nM
15 | UUGGACGUCGUAGGAUAUGUAGGAUAUUCCUACAUGAGGAUCACCCAUGUUGGCAUGGAAGAAGGACAGAAGGACGAUGUCCAU | 158 nM | 4.94 nM |  | 
16 | GACUGGCAGCUAGGAUAUGGGCGAUCACAUGAGGAUCACCCAUGUCAACAUCAAAACAAGAUUAACCAGAAGGAGCCGCGGGCU | 17.3 nM | 49.7 nM |  | 
17 | GAAUAAUUGAUCCAAUUUAUCUACAUGAGGAUCACCCAUGUGCAGGAUAUCGUAAUAUUUAAUUACGAGAAGGGCAAGAACGGU |  |  | 281 nM | 425 nM
18 | AAUAUGUUGCAGAAGGUUAUAUUUUUUUAGUACCUCAUGACAUGAGGAUCACCCAUGUAUUUGUUGAAGGAUAUGCAAUAUAUU |  |  | 23.1 nM | 20.8 nM
19 | CUGUGACGGUGCGCAAGUGGACGUAGAAGGGUCACAUGAGGAUCACCCAUGUGGGCCUGCUAGUGACAGGAUAUACGUUCGUAC |  |  | 13.7 nM | 38.3 nM
20 | AUAUUCUAGAUAGGAUAUACUGAGGUUGAAUGGGUAGAAGGAUCGUGAGAGUGGACUACAUGAGGAUCACCCAUGUUGUUUAUU | 61.6 nM | 59 nM |  | 
21 | GCCGGGUCAGGAUAUGGGCCCGGGCCCGAAAGGGCCCGGGCCCAGAAGGGACAUGAGGAUCACCCAUGUCCGGC |  |  | 19.5 nM | 16.5 nM
22 | AAAAAGUGAGGAUAUGCUGCUCGUCACUUGCGUGAUGAGUAGCAGAAGGCACAUGAGGAUCACCCAUGUAAAGA |  |  | 39 nM | 49.7 nM
23 | UCCUUGUUCUGAGGAUAUCCGCGGUUCCCAAAAGGAGAAGGCAGGACAUGAGGAUCACCCAUGUACCCAGAAAACGUGCAGAGU |  |  | 9.85 nM | 37.4 nM
24 | ACCUGACAUGAGGAUCACCCAUGUGAGGAUAUGUACAUCAGGAAAAAAAAACUGAUGUACAGAAGGCACUUGGG |  |  | 25.4 nM | 37.1 nM
25 | AAAUAGAUCCGAGGAUAUACAAUCCGGAAACGGUACAUGAGGAUCACCCAUGUAGAAGGCGGAUCUACAGGUACUAAAGUAAAA |  |  | 10.8 nM | 10.8 nM
26 | UAUGUGUCAGGAUAUUAGUAGUAAAUGAAUAAAAUUAUUACUGAGAAGGGACAUGAGGAUCACCCAUGUGCCUU |  |  | 15.9 nM | 20.3 nM
27 | AUGGUCAUGUUAGGAUAUGACGCGCUGUACGCAUCAGAAGGAACAUGAGGAUCACCCAUGUAUAGAGUAUUAUCGCUUACUCUC |  |  | 52.7 nM | 85.3 nM
28 | UUGGCUAAACCUCAGAGUACCACAUGAGGAUCACCCAUGUGGAGAAGGGACUUUGUACCGUUGAGUCAGGAUAUUCAUUGGGUA |  |  | 5.17 nM | 7.35 nM
